Results published in PMC10915797 (Molecular Pharmaceutics, 2024).

Experiments:
[1] = system: U87MG cells; assay: Blocking of tracer cell binding by PD-L1 antibodies; format: cell-based, human; conditions: U87MG cells pre-incubated with 50 nM antibody, 4 °C, 30 min, then tracer 30 min
Procedure, shortened: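 U87MG cells (1 × 10^6 per sample, n = 3) pre-incubated with PBS or 50 nM PD-L1 monoclonal antibody, 4 °C, 30 min, then given 0.1 μCi Al[18F]F-NOTA-PCP1 at 4 °C for 30 min. Washed three times with PBS–0.1% Tween-20. Bound radioactivity gamma-counted and expressed as %ID. Compared with PBS-treated cells by unpaired two-tailed t test.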

[2] = target: recombinant human PD-L1 protein (Homo sapiens, UniProt Q9NZQ7); assay: SPR binding affinity; conditions: read-out: Kd (dissociation rate constant)
recombinant human PD-L1 protein, sequence (Q9NZQ7 19-290): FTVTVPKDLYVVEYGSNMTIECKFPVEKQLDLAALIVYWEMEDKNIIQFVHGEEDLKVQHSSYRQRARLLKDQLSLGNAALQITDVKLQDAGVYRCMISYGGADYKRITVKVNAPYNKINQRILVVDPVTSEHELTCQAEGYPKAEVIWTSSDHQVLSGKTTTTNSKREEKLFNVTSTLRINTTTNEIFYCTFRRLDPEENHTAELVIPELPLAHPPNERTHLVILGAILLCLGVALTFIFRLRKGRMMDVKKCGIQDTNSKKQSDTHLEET
Procedure, shortened: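 SPR on a CM5 chip at 25 °C. Recombinant human PD-L1 immobilised; surface blocked at pH 8.5. Peptide in HEPES-buffered saline (pH 7.2–7.4, 0.005% P20) at seven concentrations, 1.5625–100 nM, injected at 10 μL/min: 120 s association, 360 s dissociation. Regenerated with glycine pH 2.0 for 15 s. Blank-subtracted sensorgrams fitted to give the dissociation rate constant.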

[3] = target: recombinant murine PD-L1 protein (Mus musculus, UniProt Q9EP73); assay: SPR binding affinity; conditions: read-out: Kd (dissociation rate constant)
recombinant murine PD-L1 protein, sequence (Q9EP73 19-290): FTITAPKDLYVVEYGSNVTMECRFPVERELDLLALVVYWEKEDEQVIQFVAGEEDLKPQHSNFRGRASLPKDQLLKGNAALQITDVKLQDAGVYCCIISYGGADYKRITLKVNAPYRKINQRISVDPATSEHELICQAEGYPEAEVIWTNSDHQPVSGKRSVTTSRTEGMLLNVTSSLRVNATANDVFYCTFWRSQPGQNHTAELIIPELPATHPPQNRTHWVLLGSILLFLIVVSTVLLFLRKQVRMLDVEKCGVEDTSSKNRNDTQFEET

[4] = system: U87MG tumors; assay: Micro-PET/CT target engagement of PD-L1 antibodies; format: in vivo, BALB/c nude mice; conditions: U87MG model
Procedure, shortened: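 Female BALB/c nude mice (6–8 weeks, 18.0–23.0 g) carried subcutaneous right-flank U87MG xenografts (6 × 10^6 cells) grown to 100–300 mm3. Atezolizumab given at 0.05–20 mg/kg (n = 3). Imaged 24 or 120 h later: 6.0 ± 0.91 MBq tracer via tail vein, micro-PET/CT at 2 h post-injection under 1.5–2% isoflurane. 3D-OSEM/OP-MAP reconstruction with attenuation correction; manual tumour ROIs; uptake as %ID/cc.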

Question: Which “Al[^18F]F-NOTA-PCP1 cell uptake after antibody treatment” value (“Al[^18F]F-NOTA-PCP1 cell uptake” below) [1] does the source give for AveMab: anti-PD-L1 monoclonal antibody here?
Answer: 1.40 ± 0.05 %ID

Question: Which results are given for `CCCC[C@H]1C(=O)N(C)[C@@H](CCCC)C(=O)N[C@@H](CCCNC(=O)CCOCCOCCOCCNC(=O)CN2CCN(CC(=O)O)CCN(CC(=O)O)CC2)C(=O)N[C@H](C(=O)NCC(N)=O)CSCC(=O)N[C@@H](Cc2ccc(O)cc2)C(=O)N(C)[C@@H](C)C(=O)N[C@@H](CC(N)=O)C(=O)N2CCC[C@H]2C(=O)N[C@@H](Cc2c[nH]cn2)C(=O)N[C@@H](CC(C)C)C(=O)N2C[C@H](O)C[C@H]2C(=O)N[C@@H](Cc2c[nH]c3ccccc23)C(=O)N[C@@H](CO)C(=O)N[C@@H](Cc2cn(C)c3ccccc23)C(=O)N1C` [NOTA-PCP1]?
Answer: koff [2]: 0.000593 s⁻¹; koff [3]: 0.52 s⁻¹

Question: For AtzMab: anti-PD-L1 monoclonal antibody, which “Al[^18F]F-NOTA-PCP1 cell uptake” value [1] is on record?
Answer: 1.26 ± 0.05 %ID

Question: And the “tumor Al[^18F]F-NOTA-PCP1 uptake on PET/CT after antibody” value (“tumor Al[^18F]F-NOTA-PCP1 uptake” for short) ([4]; AtzMab 0.05 mg/kg, at 120h, n = 3 (Figure 6B))?
Answer: 11.64 ± 1.13 %ID/cc

Question: What about the “tumor Al[^18F]F-NOTA-PCP1 uptake” value ([4]; AtzMab 0.5 mg/kg, at 120h, n = 3 (Figure 6B)) of the same compound?
Answer: 6.17 ± 0.35 %ID/cc

Question: And the “tumor Al[^18F]F-NOTA-PCP1 uptake” value ([4]; AtzMab 5 mg/kg, 24 h, n = 3 (Figure 7B))?
Answer: 2.16 ± 0.20 %ID/cc

Question: What about the “tumor Al[^18F]F-NOTA-PCP1 uptake” value ([4]; AtzMab 5 mg/kg, 120 h, n = 3 (Figure 7B)) of the same compound?
Answer: 6.91 ± 0.18 %ID/cc

Question: What about the “tumor Al[^18F]F-NOTA-PCP1 uptake” value ([4]; AtzMab 20 mg/kg, 24 h, n = 3 (Figure 7B)) of the same compound?
Answer: 2.19 ± 0.13 %ID/cc

Question: And the “tumor Al[^18F]F-NOTA-PCP1 uptake” value ([4]; AtzMab 20 mg/kg, 120 h, n = 3 (Figure 7B))?
Answer: 2.29 ± 0.04 %ID/cc

Question: And the “tumor Al[^18F]F-NOTA-PCP1 uptake” value ([4]; AtzMab 20 mg/kg, at 120h, n = 3 (Figure 6B))?
Answer: 2.02 ± 0.14 %ID/cc

Question: With DurMab: anti-PD-L1 monoclonal antibody as the compound, how does the “Al[^18F]F-NOTA-PCP1 cell uptake” value [1] read?
Answer: 1.34 ± 0.09 %ID
